A selection: hits, their analogues and other compounds. The true share with any hit is near 4.8%.
ATG4B inhibitor: blocks human ATG4B protease cleavage of LC3 substrate; Q9Y4P1; ATG4B cleavage of LC3-PLA2, NBD-HPC fluorescence, 1 h; inhibition, % at 8.33 µM; actives 0.51% (n = 340,000); AID 504462; in the data active = inhibition above about 40%
ALR inh: human ALR oxidase inhibition via reduced H2O2; inhibition, % (no concentration beside the values); purified ALR, DTT oxidation, H2O2 HRP-luminol luminescence; P55789; actives 3.8% (n = 290,000);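 active = mean replicate inhibition above about 79%, with every replicate also reaching it, limit read from the data; inconclusive = only one of the two criteria met; inactive = mean below limit and not every replicate reaching it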
Target sequence (P55789 whole entry, looked up): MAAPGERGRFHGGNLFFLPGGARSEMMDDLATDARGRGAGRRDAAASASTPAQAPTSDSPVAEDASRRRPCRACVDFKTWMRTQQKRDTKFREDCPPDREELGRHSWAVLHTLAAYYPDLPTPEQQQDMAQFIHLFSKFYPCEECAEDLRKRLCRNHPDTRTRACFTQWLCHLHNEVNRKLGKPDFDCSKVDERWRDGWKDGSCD
Calb FLC: C. albicans growth modulation with fluconazole; C. albicans CaCi-2 (fluconazole-resistant clinical isolate) + fluconazole, Alamar Blue growth, 48 h; growth inhibition, % (test concentration not listed); actives 0.57% (n = 300,000); AID 1979;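 active = growth inhibition above about 58% in most replicates, limit read from the data, passing the limit was not always enough; inconclusive = exactly half the replicates above a set limit; inactive = most replicates below a set limit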;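 note: all wells also contain fluconazole at 8 µg/ml as a sub-toxic cotreatment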
UCH37 inh: blocks the human deubiquitinase UCH37. Q9Y5K5. purified proteasome/UCH37, Ub-AMC cleavage fluorescence. AID 588478. actives 0.33% (n = 330,000). inhibition, % (concentration not given with the values);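 active = mean inhibition over replicate wells above about 20%, limit read from the data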
Target sequence (Q9Y5K5 whole entry, looked up): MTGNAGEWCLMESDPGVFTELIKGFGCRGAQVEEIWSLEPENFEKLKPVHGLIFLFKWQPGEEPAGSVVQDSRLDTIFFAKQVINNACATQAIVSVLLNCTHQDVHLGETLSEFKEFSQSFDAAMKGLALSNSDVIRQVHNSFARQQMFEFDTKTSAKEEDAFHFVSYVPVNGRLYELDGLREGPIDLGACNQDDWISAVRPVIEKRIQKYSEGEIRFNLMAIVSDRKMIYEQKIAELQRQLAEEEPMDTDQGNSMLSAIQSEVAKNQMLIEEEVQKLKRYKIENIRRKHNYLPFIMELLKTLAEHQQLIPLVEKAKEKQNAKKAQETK
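Assay system: Proteasome-bound UCH37. Buffer or medium: pH 7.4 Tris-HCl (50 mM) with ovalbumin, ATP-MgCl2, DTT. Incubation: 30 min preincubation with enzyme, 25 min cleavage at room temperature. Measured by: fluorescence, ex 355 nm, em 460 nm. Read-out basis: percent inhibition. Control set: wells without proteasome as full block, compound-free enzyme plus substrate as uninhibited.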
NALP3 yeast inh: blocks the NALP3 inflammasome reconstituted in yeast. Yeast reconstituted NLRP3/ASC/caspase-1, beta-gal luminescence, 24 h. inhibition, % at 10 µM. actives 0.39% (n = 330,000);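 active = inhibition of 50% or more; inactive = inhibition below 50%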
NALP1 yeast inh: NALP1 inhibition | S. cerevisiae NALP1/ASC/caspase-1 growth, X-gal OD620, 72 h | inhibition, % at 10 µM | actives 0.61% (n = 280,000) | AID 2071; in the data active = inhibition mostly above about 24%, no sharp cut-off; inactive = mostly below about 32%
A number is an active result; . = inactive; ? = inconclusive; / = not tested or not shown.

SMILES | ATG4B inhibitor | ALR inh | Calb FLC | UCH37 inh | NALP3 yeast inh | NALP1 yeast inh
CN(C)c1ccc(/C=C/C=C/c2sc3ccccc3[n+]2C)cc1 | . | . | 98 | / | . | .
Cc1c(C)c2ccc(OCC(=O)N3C[C@H]4C[C@@H](C3)c3cccc(=O)n3C4)cc2oc1=O | . | / | . | . | . | 40.3
COc1ccc(C(=O)ON=C(C(N)=O)P(=O)(OC(C)C)OC(C)C)cc1 | / | / | / | . | / | /
COc1cc(C(=O)NN=CC23CC[C@@H](O)CC2(O)CC[C@@H]2[C@@H]3CCC3(C)C(C4=CC(=O)OC4)CCC23O)ccc1O (stereo partly drawn) | / | / | / | . | / | /
O=C(O)c1ccc(-n2c(O)c(/C=C3\C=Nc4ccccc43)c(=O)[nH]c2=O)cc1 | . | 97.8 | . | / | . | .
CNC(=O)ON=C(N)Cc1csc2ccccc12 | / | / | / | . | / | /
CC(=O)O[C@@H]1C=C[C@](C)(O)C[C@@H](C)CC=C[C@H]2[C@H](O)C(C)=C(C)[C@H]3[C@H](Cc4ccccc4)NC(=O)[C@@]123 | / | / | / | . | / | /
Cc1ccc(OCCn2cc(/C=C(\C#N)C(=O)NCC3CCCO3)c3ccccc32)cc1C (stereo not drawn) | . | . | . | . | . | 45
O=C(O)c1cc[c]([Hg][Cl])cc1 | . | ? | / | / | . | /
CN(CN=C(N)N[N+](=O)[O-])S(=O)(=O)c1ccccc1 | / | / | / | . | / | /
O=C(O)C12C3CCCC1C32c1ccccc1 (stereo not drawn) | . | 99 | . | . | . | .
CC/C(=N\Nc1ccccc1)c1c(O)n(C)c(=O)n(C)c1=O | . | / | . | . | . | .
O=C(N/N=C/c1c(O)n(Cc2ccc(F)cc2)c(=O)[nH]c1=O)c1ccccc1O | . | 97.0 | . | . | . | .
Fc1ccc(CCNCc2cccc(Cl)c2)cc1 | . | . | . | . | . | 40.6
Oc1ccc(C2=CCNCC2)cc1O | . | 99 | . | . | . | /
C1=C(c2ccccc2)CCNC1 | . | . | . | . | . | .
Clc1ccc(N2CCN(Cc3ccccc3Cl)CC2)cc1 | . | . | . | . | . | .
Cc1cc(N=Nc2ccccc2C)ccc1N | . | 86 | . | . | . | /
O=C(NN=CC1C(=O)NC(=S)N(c2ccccc2)C1=O)c1cc(Br)c(O)c(Br)c1 (stereo not drawn) | / | / | / | . | / | /
CCOC(=O)[C@]1(C#N)[C@@H]2C=CC(C(N)=O)=CN2[C@@H](C(N)=O)[C@@H]1c1ccc(F)cc1 | 48 | . | . | . | . | .
CCCC(=NO)c1c[nH]c2ccccc12 | / | / | / | . | / | /
COC(=O)C1C2c3ccccc3OC1(C)N=c1sc(=Cc3cnn(C)c3)c(=O)n12 (stereo not drawn) | / | / | / | . | / | /
COC(=O)C1=C(c2ccc(F)cc2OCc2ccccc2)C[C@@H]2CC[C@H]1N2C(=O)NCCOc1ccc(OC)cc1 | . | . | / | . | . | /
COc1cc(/C=C/C(=O)c2c(O)n(CCc3ccccc3)c(=O)[nH]c2=O)ccc1O | . | 97 | . | . | . | .
CCOC(=O)c1cc(CC)sc1/N=C/C1C(=O)NC(=S)NC1=O | . | 97 | . | / | . | .
SMILES | ATG4B inhibitor | ALR inh | Calb FLC | UCH37 inh | NALP3 yeast inh | NALP1 yeast inh
CCOC(=O)[C@@]1(C#N)C(c2ccc(Cl)c(Cl)c2)[C@H](C(N)=O)N2C=C(C(C)=O)C=C[C@H]21 (stereo partly drawn) | . | . | . | / | . | .
O=P(/C(=N/O)N1CCOCC1)(N1CCOCC1)N1CCOCC1 | . | . | . | / | . | .
Cn1cc(C(O)CN2CCCCC2)c2ccccc21 (stereo not drawn) | . | . | . | . | . | .
Cc1cc(O)c2c(C)c(CC(=O)N3C[C@H]4C[C@@H](C3)c3cccc(=O)n3C4)c(=O)oc2c1 | . | 85.2 | . | . | . | .
O=C1C2CCN(CC2)C1Cc1ccc(OCc2ccccc2)cc1 (stereo not drawn) | . | . | 109 | . | . | .
Cc1nn(Cc2ccccc2)c(C)c1C(=O)NCc1ccccc1 | . | . | . | . | . | .
Nc1ccc(N2CCN(Cc3ccccc3Cl)CC2)c(Cl)c1 | . | 89 | . | . | . | .
CCN(CC)c1ccc(CC2C(=O)N(C)C(=O)N(C)C2=O)cc1 | . | 99 | . | . | . | .
CCOC(=O)c1c(N=CC2C(=O)NC(=S)NC2=O)sc2c1CCC2 | / | / | / | . | / | /
CCOC(=O)c1cc(CC)sc1/N=C/c1c(O)[nH]c(=S)[nH]c1=O | . | 98 | . | . | . | .
C=C1[C@@H](C)[C@H]2[C@H](Cc3ccccc3)NC(=O)[C@]23OC(=O)C=C[C@H](O)CCC[C@@H](C)CC=C[C@H]3[C@@H]1O | / | / | / | . | / | /
Clc1ccccc1CN1CCN(c2ccccc2)CC1 | . | 99 | . | . | . | .
Cc1cc(C)cc(N2C(=O)NC(=O)/C(=C\c3cccn3-c3ccc(Cl)cc3)C2=O)c1 | . | 98 | . | . | . | .
Nc1ccc(N=Nc2ccccc2)cc1 | . | 97.6 | . | . | . | .
COCCNC(=O)Cn1cc(/C=C2\C(=O)NC(=O)N(c3ccccc3F)C2=O)c2ccccc21 | . | . | . | . | . | .
O=C1NC(=O)N(Cc2ccccc2)C(=O)/C1=C/C=C/c1ccco1 | . | 97.6 | . | . | . | .
CCCC(C)n1[nH]c(=O)c2c1NC(=O)CSC2c1ccc(OC)cc1 (stereo not drawn) | . | . | . | 20 | . | .
COc1ccc(N(CC(=O)NCc2ccc3c(c2)OCO3)S(C)(=O)=O)cc1OC | . | / | . | . | . | .
CC[n+]1c(/C=C/C=C/c2ccc(N(C)C)cc2)sc2ccccc21 | . | / | 102 | . | . | .
C=CCN1C(=O)/C(=C/c2cccs2)C(=O)NC1=S | . | 96 | . | . | / | .
COc1cc(C(=O)N/N=C/C23CC[C@@H](O)CC2(O)CC[C@@H]2[C@@H]3CCC3(C)C(C4=CC(=O)OC4)CCC23O)ccc1O (stereo partly drawn) | . | 95 | . | / | . | /
Cc1cc(C)cc(N2C(=O)NC(=O)/C(=C\c3cccn3-c3ccccc3)C2=O)c1 | . | . | . | / | . | .
O=C(NN=C1CN2CCC1CC2)c1cccc(O)c1 | / | / | / | . | / | /
C=CCN1C(=O)NC(=O)/C(=C/c2cc3c4c(c2)CCCN4CCC3)C1=O | . | 99.1 | . | . | . | .
CC(=O)c1ccc(N2CCN(C(=O)CN3C(=O)NC4(CCCCC4)C3=O)CC2)c(F)c1 | . | . | / | . | . | /
COc1cc(C)cc2oc(=O)c(CC(=O)N3C[C@H]4C[C@@H](C3)c3cccc(=O)n3C4)c(C)c12 | . | . | . | . | . | .
COc1cccc(CC(=O)Nc2cc(S(=O)(=O)N3CCOCC3)ccc2N2CCN(C)CC2)c1 | . | / | / | . | . | /
Clc1ccccc1CN1CCN(c2cccc3[nH]ccc23)CC1 | . | 97 | . | . | . | .
CC(=O)O[C@@H]1C=C[C@](C)(O)C[C@@H](C)CC=C[C@H]2[C@H](O)[C@@](C)(O)[C@@H](C)[C@H]3[C@H](Cc4ccccc4)NC(=O)[C@@]312 | / | / | / | . | / | /
COc1ccc(Cn2c(O)c(/C=N/NC(=O)c3ccccc3)c(=O)[nH]c2=O)cc1 | . | . | 80.8 | . | . | .
